Measurements from ChEMBL document CHEMBL1123088, “Synthesis and characterization of selected heteroarotinoids. Pharmacological activity as assessed in vitamin A deficient hamster tracheal organ cultures. Single-crystal X-ray diffraction analysis of 4,4-dimethylthiochroman-6-yl methyl ketone 1,1-dioxide and ethyl …” (1985).

Legend:
Cricetinae gen. sp. [1] = assay: Dose for reversal of keratinization in epithelium of 50% of retinoid-deficient hamster tracheas in organ culture in experiment D; format: functional, Cricetulus griseus; conditions: Trachea, read-out: ED50 (the source's name)
How it was run: (§1)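 Tracheas taken from vitamin A-deficient hamsters were kept in organ culture and scored for reversal of squamous keratinization of the epithelium. All-trans-retinoic acid was run at the same time as a reference in each separate experiment. ED50 is the molar dose that reverses keratinization in 50% of the retinoid-deficient tracheas.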

Cricetinae gen. sp. [2] = assay: Dose for reversal of keratinization in epithelium of 50% of retinoid-deficient hamster tracheas in organ culture in experiment A; format: functional, Cricetulus griseus; conditions: Trachea, read-out: ED50 (the source's name); how it was run: as §1
Cricetinae gen. sp. [3] = assay: Dose for reversal of keratinization in epithelium of 50% of retinoid-deficient hamster tracheas in organ culture in experiment C; format: functional, Cricetulus griseus; conditions: Trachea, read-out: ED50 (the source's name); how it was run: as §1
Cricetinae gen. sp. [4] = assay: Percent activity in the Hamster tracheal organ culture assay at concentration 10e-10 (M) in experiment B; format: functional, Cricetulus griseus, Trachea; how it was run: as §1
Cricetinae gen. sp. [5] = assay: Percent activity in the Hamster tracheal organ culture assay at concentration 10e-10 (M) in experiment C; format: functional, Cricetulus griseus, Trachea; how it was run: as §1
Cricetinae gen. sp. [6] = assay: Percent activity in the Hamster tracheal organ culture assay at concentration 10e-10 (M) in experiment D; format: functional, Cricetulus griseus, Trachea; how it was run: as §1
Cricetinae gen. sp. [7] = assay: Percent activity in the Hamster tracheal organ culture assay at concentration 10e-11 (M) in experiment A; format: functional, Cricetulus griseus, Trachea; how it was run: as §1
Cricetinae gen. sp. [8] = assay: Percent activity in the Hamster tracheal organ culture assay at concentration 10e-11 (M) in experiment B; format: functional, Cricetulus griseus, Trachea; how it was run: as §1
Cricetinae gen. sp. [9] = assay: Percent activity in the Hamster tracheal organ culture assay at concentration 10e-11 (M) in experiment C; format: functional, Cricetulus griseus, Trachea; how it was run: as §1
Cricetinae gen. sp. [10] = assay: Percent activity in the Hamster tracheal organ culture assay at concentration 10e-11 (M) in experiment D; format: functional, Cricetulus griseus, Trachea; how it was run: as §1
Cricetinae gen. sp. [11] = assay: Percent activity in the Hamster tracheal organ culture assay at concentration 10e-12 (M) in experiment A; format: functional, Cricetulus griseus, Trachea; how it was run: as §1
Cricetinae gen. sp. [12] = assay: Percent activity in the Hamster tracheal organ culture assay at concentration 10e-12 (M) in experiment B; format: functional, Cricetulus griseus, Trachea; how it was run: as §1
Cricetinae gen. sp. [13] = assay: Percent activity in the Hamster tracheal organ culture assay at concentration 10e-12 (M) in experiment C; format: functional, Cricetulus griseus, Trachea; how it was run: as §1
Cricetinae gen. sp. [14] = assay: Percent activity in the Hamster tracheal organ culture assay at concentration 10e-12 (M) in experiment D; format: functional, Cricetulus griseus, Trachea; how it was run: as §1
Cricetinae gen. sp. [15] = assay: Dose for reversal of keratinization in epithelium of 50% of retinoid-deficient hamster tracheas in organ culture in experiment B; format: functional, Cricetulus griseus; conditions: Trachea, read-out: ED50 (the source's name); how it was run: as §1
Cricetinae gen. sp. [16] = assay: Percent activity in the Hamster tracheal organ culture assay at concentration 10e-10 (M)
Cricetinae gen. sp. [17] = assay: Dose for reversal of keratinization in epithelium of 50% of retinoid-deficient hamster tracheas in organ culture; format: functional, Cricetulus griseus; conditions: Trachea, read-out: ED50 (the source's name); how it was run: as §1
Cricetinae gen. sp. [18] = assay: Percent activity in the Hamster tracheal organ culture assay at concentration 10e-10 (M); format: functional, Cricetulus griseus, Trachea; how it was run: as §1
Cricetinae gen. sp. [19] = assay: Percent activity in the Hamster tracheal organ culture assay at concentration 10e-11 (M); format: functional, Cricetulus griseus, Trachea; how it was run: as §1
Cricetinae gen. sp. [20] = assay: Percent activity in the Hamster tracheal organ culture assay at concentration 10e-12 (M); format: functional, Cricetulus griseus, Trachea; how it was run: as §1
Cricetinae gen. sp. [21] = assay: Percent activity in the Hamster tracheal organ culture assay at concentration 10e-9 (M); format: functional, Cricetulus griseus, Trachea; how it was run: as §1
Cricetinae gen. sp. [22] = assay: Percent activity in the Hamster tracheal organ culture assay at concentration 10e-8(M); format: functional, Cricetulus griseus, Trachea; how it was run: as §1
Cricetinae gen. sp. [23] = assay: The dose for reversal of keratinization in epithelium of 50% of retinoid-deficient hamster tracheas in organ culture; format: functional, Cricetulus griseus; conditions: Trachea, read-out: ED50 (the source's name); how it was run: as §1

Structure (SMILES): CC1=C(/C=C/C(C)=C/C=C/C(C)=C/C(=O)O)C(C)(C)CCC1 [TRETINOIN]
- EC50 (Cricetinae gen. sp. [1]): 0.01 nM
- EC50 (Cricetinae gen. sp. [2]): 0.02 nM
- EC50 (Cricetinae gen. sp. [3]): 0.1 nM
- Activity (Cricetinae gen. sp. [4]): 100%
- Activity (Cricetinae gen. sp. [5]): 83.3%
- Activity (Cricetinae gen. sp. [6]): 83.7%
- Activity (Cricetinae gen. sp. [7]): 41.7%
- Activity (Cricetinae gen. sp. [8]): 53.8%
- Activity (Cricetinae gen. sp. [9]): 50%
- Activity (Cricetinae gen. sp. [10]): 50%
- Activity (Cricetinae gen. sp. [11]): 23.1%
- Activity (Cricetinae gen. sp. [12]): 23.1%
- Activity (Cricetinae gen. sp. [13]): 16.7%
- Activity (Cricetinae gen. sp. [14]): 33.3%
- EC50 (Cricetinae gen. sp. [15]): 0.009 nM
- Activity (Cricetinae gen. sp. [16]): 76.9%

Structure (SMILES): CCOC(=O)c1ccc(/C=C(\C)c2ccc3c(c2)C(C)(C)CCS3)cc1
- EC50 (Cricetinae gen. sp. [17]): 0.06 nM
- Activity (Cricetinae gen. sp. [18]): 53.8%
- Activity (Cricetinae gen. sp. [19]): 28.6%
- Activity (Cricetinae gen. sp. [20]): 33.7%
- Activity (Cricetinae gen. sp. [21]): 100%

Structure (SMILES): CCOC(=O)c1ccc(/C=C(\C)c2ccc3c(c2)C(C)(C)CCO3)cc1
- EC50 (Cricetinae gen. sp. [17]): 0.1 nM
- Activity (Cricetinae gen. sp. [18]): 50%
- Activity (Cricetinae gen. sp. [19]): 28.2%
- Activity (Cricetinae gen. sp. [21]): 100%

Structure (SMILES): C/C(=C\c1ccc(C(=O)O)cc1)c1ccc2c(c1)C(C)(C)CCO2
- EC50 (Cricetinae gen. sp. [17]): 0.6 nM
- Activity (Cricetinae gen. sp. [18]): 18.6%
- Activity (Cricetinae gen. sp. [22]): 71.4%
- Activity (Cricetinae gen. sp. [21]): 71.4%

Structure (SMILES): CCOC(=O)c1ccc(/C=C(\C)c2ccc3c(c2)C(C)(C)CC[S+]3[O-])cc1 (centres undefined)
- Activity (Cricetinae gen. sp. [18]): 57.1%
- Activity (Cricetinae gen. sp. [19]): 11.1%
- Activity (Cricetinae gen. sp. [22]): 100%
- Activity (Cricetinae gen. sp. [21]): 100%
- EC50 (Cricetinae gen. sp. [23]): 0.1 nM
